Here are results for 11 compounds from article PMC5871537 (Molecular pharmaceutics, 2017).

Each structure is given as a SMILES string. Values joined by “and” are separate entries in the source; they are usually repeats but may differ in a detail not shown here. Equal values may be shown once.

One data set deals with sickle Hb (Hb S) (Homo sapiens, UniProt P69905). Nature of the data set: Hb adduct formation study. The data set is classed as cell-based. The following applies: SS cells, 20% hematocrit, 2 mM compound, mean ± SD of three experiments. A digest of the protocol:
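SS cell suspensions (20% hematocrit) were incubated with test compound (final DMSO <2%) in air at 37 °C for 1 h, then under 4% O2/96% N2 at 37 °C for 2 h. Cells were PBS-washed and lysed in hypotonic buffer. Clarified hemolysate was run on weak cation-exchange HPLC, and modified Hb S was taken from elution patterns. Three biological replicates, mean ± SD.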

Data set [1] deals with SS cells (homozygous sickle red blood cells). Nature of the data set: Antisickling study. The data set is classed as cell-based, human. The following applies: for inhibition of RBC sickling: hypoxia. In short, it runs like this:
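SS patient blood suspensions (20% hematocrit) were preincubated in air with 0, 1, 2 or 5 mM test compound (final DMSO <2%) at 37 °C for 1 h. They were then held under hypoxia (4% O2/96% N2) at 37 °C for 2 h. Aliquots were fixed in 2% glutaraldehyde without air exposure and scored microscopically for sickled cells. % inhibition was calculated against untreated control. Three biological replicates.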

The next data set has as its target Hb A (Homo sapiens, UniProt P69905). As to the kind of experiment: Time-dependent Hb adduct formation in normal whole blood. It is filed as in vitro ADME. The following applies: for Hb modification (residual Hb adduct) at 24 h: normal whole blood, 2 mM compound; for remaining activity at 2000 µM: read-out: remaining activity at 24 h. In short, it runs like this: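 Normal donor whole blood (30% hematocrit) was incubated with 2 mM test compound at 37 °C for 24 h with shaking at 140 rpm. Aliquots taken at 0.5, 1, 2, 4, 6, 8 and 24 h were mixed 1:1 with sodium cyanoborohydride/borohydride mix (50 mM stock) to fix adducts. Samples were stored at −80 °C, then analysed by cation-exchange HPLC as %Hb modified versus time. Peak was found by visual inspection and AUC0–24 by linear trapezoidal rule.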

In a further data set the target is Hb (Homo sapiens, UniProt P69905). Nature of the data set: Incubation of VZHE004 with Hb for 3 days, UPLC-MS analysis. It is filed as physicochemical. The following applies: incubated with Hb for 3 days.
For data set [2] the following is noted: cited from earlier work.
The mark [3] stands for this setting: at all three concentrations (1, 2 and 5 mM).

As for `CCCOCc1ccc(C=O)o1` [VZHE015, 5-(Propoxymethyl)-2-furan Carboxadehyde], the “modified Hb (%)” value at sickle Hb (Hb S) stood at 39.7 ± 8.2%.
In the case of `O=Cc1ccc(COc2ccc(Cl)cc2)o1` [5-CMFC, 5-((4-chlorophenoxy)methyl)-2-furan carbaldehyde], the “inhibition of RBC sickling” value in data set [1] (setting [3]) is less than 10%.
With `CCOCc1ccc(C=O)o1` [VZHE011, 5-(Ethoxymethyl)-2-furan Carboxadehyde], the “modified Hb (%)” value at sickle Hb (Hb S) is 40.4 ± 3.9%.
As to `COP(=O)(OC)OCc1ccc(C=O)o1` [VZHE014, (5-Formylfuran-2-yl)methyl Dimethyl Phosphate], in data set [1] (5 mM compound), the “inhibition of RBC sickling” value was 43% and ~ 40%. For the same compound, the “modified Hb (%)” value on sickle Hb (Hb S) is given as 19.7 ± 6.3%.
By remaining activity is commonly meant the signal under treatment as a percentage of the control signal. Consider `O=Cc1ccc(COc2ccccc2[N+](=O)[O-])o1` [5-NMFC, 5-((2-nitrophenoxy)methyl)-2-furan carbaldehyde], for which the “inhibition of RBC sickling” value in data set [1] (setting [3]) was less than 10%. At Hb A, the “Hb modification (residual Hb adduct) at 24 h” value was ~ 7% and the remaining activity at 2000 µM was approximately 29%.
Consider `CC(=O)OCc1ccc(C=O)o1` [VZHE004, (5-Formylfuran-2-yl)methyl Acetate], for which, at Hb, the “stability against hydrolytic cleavage of the ester (UPLC–MS)” value was “intact”.
In the case of `O=Cc1ccc(CO)o1` [5-HMF, 5-hydroxymethyl-2-furfural, reference compound], in data set [2], the plasma half-life is listed as ~ 1 h. Moreover, on Hb A, the “Hb modification (residual Hb adduct) at 24 h” value is ~ 2% and 1.1%; the remaining activity at 2000 µM was approximately 8%.
In the case of `CC(C)(C)OC(=O)OCc1ccc(C=O)o1` [VZHE006, tert-Butyl((5-formylfuran-2-yl)methyl) Carbonate], in data set [1] (2 mM compound), the “fold antisickling potency over the other three esters and 5-HMF” value is on record as “roughly 3 fold”. Further, in data set [1] (5 mM compound), the “inhibition of RBC sickling” value is on record as more than 95%. Also, the “modified Hb (%)” value at sickle Hb (Hb S) worked out at 50.0 ± 3.0%.
For the compound `O=Cc1ccc(COc2ccccc2)o1` [5-PMFC, 5-(Phenoxymethyl)-2-furan carbaldehyde], on Hb A, the “Hb modification (residual Hb adduct) at 24 h” value is listed as ~ 7% and the remaining activity at 2000 µM is approximately 29%.
Regarding `COCc1ccc(C=O)o1` [VZHE005, 5-(Methoxymethyl)-2-furan Carboxadehyde], the “modified Hb (%)” value on sickle Hb (Hb S) amounted to 35.3 ± 11.6%.
Consider `CC(C)OCc1ccc(C=O)o1` [VZHE016, 5-(Isopropoxymethyl)-2-furan Carboxadehyde], for which the “inhibition of RBC sickling” value in data set [1] (5 mM compound) is given as less than 10%. The “modified Hb (%)” value on sickle Hb (Hb S) turned out to be 36.4 ± 9.7%.
